According to ChEMBL document CHEMBL2429814 (J Med Chem, 2013):
Values belong to the molecule of their own block, whether it stands above or below them.

Key:
[1] = molecular target: T1, Metabotropic glutamate receptor 5 (Rattus norvegicus, UniProt P31424); test: Positive allosteric modulation of rat mGluR5 stably expressed in CHO cells assessed as calcium mobilization; type: functional, cell-based
[2] = Ratio of drug level in brain to plasma in (unknown origin); type: ADME, cell-free; settings: brain and plasma; read-out: BPR
[3] = Protein binding in (unknown origin) plasma; type: ADME, cell-free; settings: read-out: PPB (converted)
[4] = molecular target: T1, Metabotropic glutamate receptor 5; test: Antagonist activity at rat mGluR5 stably expressed in HEK293 cells assessed as inhibition of glutamate-induced intracellular calcium level by Fluo-4AM dye-based fluorescence assay; type: functional, cell-based
[5] = molecular target: Metabotropic glutamate receptor 5 (Rattus norvegicus) (UniProt P31424); test: Antagonist activity at rat mGluR5 stably expressed in HEK293 cells assessed as inhibition of glutamate-induced intracellular calcium level by Fluo-4AM dye-based fluorescence assay relative to control; type: functional, cell-based; settings: concentration not given here
[6] = Fraction unbound in human plasma by equilibrium dialysis method; type: ADME, cell-free
How it was run: (§1)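 Plasma protein binding measured by equilibrium dialysis in human or rat plasma; reported as percent unbound.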

[7] = Plasma protein binding in rat; type: ADME, cell-free
How it was run: (§2)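 Fraction unbound measured by equilibrium dialysis in human or rat plasma.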

[8] = Plasma protein binding in human; type: ADME, cell-free; how it was run: as §2
[9] = Fraction unbound in rat plasma by equilibrium dialysis method; type: ADME, cell-free; how it was run: as §1
[10] = molecular target: T1, Metabotropic glutamate receptor 5; test: Positive allosteric modulation of rat mGluR5
[11] = molecular target: T1, Metabotropic glutamate receptor 5; test: Agonist activity at rat mGluR5 stably expressed in HEK293 cells assessed as increase in intracellular calcium level by Fluo-4AM dye-based fluorescence assay; type: cell-based; settings: read-out: EC50
How it was run: (§3)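 HEK293 cells stably expressing rat mGlu5 (low receptor density line), 15,000 cells/well, grown overnight at 37°C/5% CO2. Loaded with Fluo-4AM for 50 min at 37°C in HBSS with 20 mM HEPES, 2.5 mM probenecid, pH 7.4. Triple add: compound, then EC20 glutamate 140 s later, then EC80 glutamate 60 s later. Calcium fluorescence read over time. Values are means of ≥3 independent experiments run in duplicate or triplicate.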

[12] = molecular target: T1, Metabotropic glutamate receptor 5; test: Positive allosteric modulation of rat mGluR5 stably expressed in HEK293 cells assessed as increase in intracellular calcium level by Fluo-4AM dye-based fluorescence assay; type: functional, cell-based; settings: read-out: EC50; how it was run: as §3
[13] = molecular target: T1, Metabotropic glutamate receptor 5; test: Agonist activity at rat mGluR5 stably expressed in HEK293 cells assessed as increase in intracellular calcium level by Fluo-4AM dye-based fluorescence assay relative to glutamate; type: cell-based; settings: read-out: Efficacy
How it was run: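 HEK293 cells stably expressing rat mGlu5 (low receptor density), 15,000 cells/well, grown overnight, then loaded with Fluo-4AM for 50 min at 37°C in HBSS/20 mM HEPES/2.5 mM probenecid, pH 7.4. Triple-add protocol: compound, then glutamate EC20 140 s later, then EC80 60 s later. Fluorescence read over time. At least three independent runs in duplicate or triplicate; response given as % of glutamate maximum.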

[14] = molecular target: Metabotropic glutamate receptor 5 (Rattus norvegicus) (UniProt P31424); test: Positive allosteric modulation of rat mGluR5 stably expressed in HEK293 cells assessed as increase in intracellular calcium level by Fluo-4AM dye-based fluorescence assay relative to glutamate; type: functional, cell-based
[15] = Agonist activity at rat mGluR5 T780A mutant stably expressed in HEK293 cells assessed as increase in intracellular calcium level at 1 to 100 uM by Fluo-4AM dye-based fluorescence assay; type: cell-based; settings: hek293, 100 µM
[16] = molecular target: T1, Metabotropic glutamate receptor 5; test: Positive allosteric modulation of rat mGluR5 stably expressed in HEK293 cells assessed as Ca2+ flux by FLIPR assay; type: functional, cell-based
[17] = molecular target: Metabotropic glutamate receptor 5 (Homo sapiens, UniProt P41594); test: Positive allosteric modulation of human mGluR5 stably expressed in HEK293 cells assessed as Ca2+ flux by FLIPR assay
Sequence of Metabotropic glutamate receptor 5 (Homo sapiens, UniProt P41594) (P41594 whole entry): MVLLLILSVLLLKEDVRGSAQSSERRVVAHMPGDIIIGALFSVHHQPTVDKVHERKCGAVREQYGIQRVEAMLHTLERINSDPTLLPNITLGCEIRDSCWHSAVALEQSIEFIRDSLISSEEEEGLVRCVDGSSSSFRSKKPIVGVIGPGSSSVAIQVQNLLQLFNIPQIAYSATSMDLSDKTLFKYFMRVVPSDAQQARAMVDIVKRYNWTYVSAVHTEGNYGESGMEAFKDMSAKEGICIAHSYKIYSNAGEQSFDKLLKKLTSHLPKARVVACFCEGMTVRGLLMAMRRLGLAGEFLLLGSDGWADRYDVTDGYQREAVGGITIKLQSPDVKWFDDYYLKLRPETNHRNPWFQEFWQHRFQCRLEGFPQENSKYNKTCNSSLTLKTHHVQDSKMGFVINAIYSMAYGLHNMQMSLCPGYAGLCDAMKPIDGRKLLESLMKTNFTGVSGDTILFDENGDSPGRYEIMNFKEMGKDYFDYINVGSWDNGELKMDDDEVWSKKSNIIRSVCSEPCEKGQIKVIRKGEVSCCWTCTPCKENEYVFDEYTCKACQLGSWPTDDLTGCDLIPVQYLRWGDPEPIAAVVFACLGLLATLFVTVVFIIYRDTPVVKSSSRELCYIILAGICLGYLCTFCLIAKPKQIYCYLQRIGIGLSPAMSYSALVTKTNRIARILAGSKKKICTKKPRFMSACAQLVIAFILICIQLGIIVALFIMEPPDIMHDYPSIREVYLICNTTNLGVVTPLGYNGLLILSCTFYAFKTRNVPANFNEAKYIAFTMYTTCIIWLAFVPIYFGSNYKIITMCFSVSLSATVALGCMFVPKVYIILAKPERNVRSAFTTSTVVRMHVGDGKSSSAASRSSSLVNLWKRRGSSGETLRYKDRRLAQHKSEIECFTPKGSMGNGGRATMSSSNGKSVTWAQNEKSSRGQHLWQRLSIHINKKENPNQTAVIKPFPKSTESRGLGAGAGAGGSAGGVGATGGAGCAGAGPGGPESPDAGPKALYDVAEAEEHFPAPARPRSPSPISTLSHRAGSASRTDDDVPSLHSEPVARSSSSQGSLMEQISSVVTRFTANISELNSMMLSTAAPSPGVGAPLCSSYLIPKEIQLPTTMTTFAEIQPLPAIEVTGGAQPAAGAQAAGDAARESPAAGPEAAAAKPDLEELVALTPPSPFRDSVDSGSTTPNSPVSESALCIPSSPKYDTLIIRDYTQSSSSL

T1 sequence (P31424 whole entry): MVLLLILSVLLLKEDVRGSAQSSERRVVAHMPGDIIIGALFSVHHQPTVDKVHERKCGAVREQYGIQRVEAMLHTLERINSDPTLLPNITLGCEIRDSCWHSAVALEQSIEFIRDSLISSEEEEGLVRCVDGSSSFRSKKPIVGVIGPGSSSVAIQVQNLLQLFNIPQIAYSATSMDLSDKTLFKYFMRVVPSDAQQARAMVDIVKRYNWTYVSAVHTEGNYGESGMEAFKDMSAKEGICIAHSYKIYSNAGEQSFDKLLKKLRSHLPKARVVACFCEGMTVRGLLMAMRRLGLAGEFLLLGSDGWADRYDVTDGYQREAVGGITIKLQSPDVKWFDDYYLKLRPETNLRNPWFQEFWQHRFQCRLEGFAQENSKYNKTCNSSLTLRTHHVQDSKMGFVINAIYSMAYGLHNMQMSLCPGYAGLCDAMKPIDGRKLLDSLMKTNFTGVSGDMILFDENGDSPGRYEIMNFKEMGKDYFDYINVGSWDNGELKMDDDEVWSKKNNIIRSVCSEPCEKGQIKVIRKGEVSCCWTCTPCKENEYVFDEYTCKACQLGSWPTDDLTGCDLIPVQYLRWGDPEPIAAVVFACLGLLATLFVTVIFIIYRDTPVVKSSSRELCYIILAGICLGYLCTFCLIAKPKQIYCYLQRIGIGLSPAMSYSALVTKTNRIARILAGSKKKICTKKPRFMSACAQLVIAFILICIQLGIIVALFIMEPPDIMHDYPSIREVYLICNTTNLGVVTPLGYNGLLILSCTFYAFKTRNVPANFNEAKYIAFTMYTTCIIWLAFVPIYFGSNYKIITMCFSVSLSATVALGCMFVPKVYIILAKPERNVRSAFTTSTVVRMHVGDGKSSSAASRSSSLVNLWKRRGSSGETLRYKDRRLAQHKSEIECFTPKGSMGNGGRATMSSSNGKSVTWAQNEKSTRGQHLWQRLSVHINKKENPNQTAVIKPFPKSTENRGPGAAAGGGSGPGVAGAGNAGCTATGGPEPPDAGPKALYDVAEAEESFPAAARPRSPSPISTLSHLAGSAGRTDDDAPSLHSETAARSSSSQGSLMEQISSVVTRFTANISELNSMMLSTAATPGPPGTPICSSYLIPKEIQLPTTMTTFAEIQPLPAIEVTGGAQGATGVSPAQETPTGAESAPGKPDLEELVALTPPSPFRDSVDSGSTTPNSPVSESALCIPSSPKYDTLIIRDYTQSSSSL
Sequence of Metabotropic glutamate receptor 5 (Rattus norvegicus) (P31424 21-1203 limits assumed): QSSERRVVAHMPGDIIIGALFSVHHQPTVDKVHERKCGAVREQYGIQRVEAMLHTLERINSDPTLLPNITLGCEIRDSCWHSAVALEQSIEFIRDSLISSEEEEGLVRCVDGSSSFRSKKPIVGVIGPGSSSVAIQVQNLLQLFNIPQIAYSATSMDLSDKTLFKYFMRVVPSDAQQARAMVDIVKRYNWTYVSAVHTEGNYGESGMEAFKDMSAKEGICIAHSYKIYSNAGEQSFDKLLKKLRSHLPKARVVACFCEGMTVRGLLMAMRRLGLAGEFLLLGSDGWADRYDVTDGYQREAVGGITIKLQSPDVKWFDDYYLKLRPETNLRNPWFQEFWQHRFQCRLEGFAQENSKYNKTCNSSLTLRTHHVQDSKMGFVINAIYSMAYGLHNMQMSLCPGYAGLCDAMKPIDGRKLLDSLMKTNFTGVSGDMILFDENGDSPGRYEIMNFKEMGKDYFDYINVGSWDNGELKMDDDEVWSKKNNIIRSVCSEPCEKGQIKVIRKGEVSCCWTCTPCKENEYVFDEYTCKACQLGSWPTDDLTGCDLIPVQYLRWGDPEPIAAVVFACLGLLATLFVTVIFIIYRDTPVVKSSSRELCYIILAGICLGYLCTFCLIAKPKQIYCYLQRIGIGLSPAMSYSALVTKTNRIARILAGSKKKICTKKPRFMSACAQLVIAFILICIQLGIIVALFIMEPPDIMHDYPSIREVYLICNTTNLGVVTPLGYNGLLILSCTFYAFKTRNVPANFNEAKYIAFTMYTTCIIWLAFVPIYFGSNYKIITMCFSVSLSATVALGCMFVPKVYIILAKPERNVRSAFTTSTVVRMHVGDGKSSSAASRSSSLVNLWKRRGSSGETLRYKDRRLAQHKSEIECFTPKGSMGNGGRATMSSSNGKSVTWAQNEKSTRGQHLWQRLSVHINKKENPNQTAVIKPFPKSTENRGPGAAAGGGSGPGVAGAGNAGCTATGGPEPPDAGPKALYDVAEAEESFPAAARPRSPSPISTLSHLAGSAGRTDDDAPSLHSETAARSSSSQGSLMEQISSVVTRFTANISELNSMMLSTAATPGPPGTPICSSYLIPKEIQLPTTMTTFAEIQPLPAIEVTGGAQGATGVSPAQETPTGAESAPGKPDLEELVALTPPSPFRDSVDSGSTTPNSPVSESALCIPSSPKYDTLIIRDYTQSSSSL

SMILES: O=C(NC1CCC1)c1ccc(C#Cc2cccc(F)c2)nc1
- EC50 [1]: 39 nM
- Kp [2]: 0.13
- fraction unbound [3]: 0.011

SMILES: CC1(NC(=O)c2ccc(C#Cc3ccccn3)cn2)COC1
- IC50 [4]: 731 nM
- inhibition [5]: 16.7%

- fraction unbound [6]: < 0.01
- fraction unbound ([7]; read-out: PPB): < 0.01
- fraction unbound ([8]; read-out: PPB): < 0.01
- fraction unbound [9]: < 0.01
- EC50 [10]: 4 nM
SMILES: O=C(NC1CCC1)c1ccc(C#Cc2cccc(F)c2)cn1

SMILES: C[C@@H](NC(=O)c1ccc(C#Cc2cccc(F)c2)cn1)C(C)(C)O
- fraction unbound [7]: 0.028
- fraction unbound [8]: 0.027
- EC50 [11]: 904 nM
- EC50 [12]: 4.9 nM
- Emax [13]: 37.1%
- EC50 [10]: 1.5 nM
- Efficacy [14]: 63.5%
- Activity [15]: Not Active

- EC50 [16]: 55 nM
- EC50 [17]: 157 nM
SMILES: O=C(c1ccc(F)cc1)N1CCC[C@H](c2nc(-c3ccc(F)cc3)no2)C1
